Results taken from ChEMBL document CHEMBL4808192, “Synthesis and biological evaluation of novel imidazo[1,2-a]pyridine-oxadiazole hybrids as anti-proliferative agents: Study of microtubule polymerization inhibition and DNA binding” (Bioorg Med Chem, 2021).

Columns and labels:
Assay type in all cases: functional, cell-based
DU-145 = experiment: Antiproliferative activity against human DU-145 cells assessed as reduction in cell viability incubated for 48 hrs by MTT assay; settings: DU-145, 48 h
Outline: (§1)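 Cells grown in medium with 10% FBS and 1% antibiotic-antimycotic at 37 °C, passaged at 80–90% confluence with 0.25% trypsin/1 mM EDTA. Seeded at 1000–4000 cells/well and grown overnight. Medium was then replaced and compounds added at various concentrations for 48 h. MTT (0.5 mg/mL) was added for 4 h at 37 °C, formazan dissolved in DMSO and absorbance read at 570 nm. IC50 is the 50% inhibitory concentration.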

PC-3 = experiment: Antiproliferative activity against human PC-3 cells assessed as reduction in cell viability incubated for 48 hrs by MTT assay; settings: PC-3, 48 h; outline: as §1
A549 = experiment: Antiproliferative activity against human A549 cells assessed as reduction in cell viability incubated for 48 hrs by MTT assay; settings: A549, 48 h; outline: as §1

IC50 (DU-145) | IC50 (PC-3) | IC50 (A549) | SMILES
23.4 µM | 22.2 µM | 23.4 µM | c1ccc(-c2nnc(-c3cn4ccccc4n3)o2)cc1
10.8 µM | 11.6 µM | 12.3 µM | Cc1cccn2cc(-c3nnc(-c4ccc(N(C)C)cc4)o3)nc12
38.9 µM | 37.8 µM | 34.7 µM | Cc1cccn2cc(-c3nnc(-c4ccc(Br)cc4)o3)nc12
46 µM | 42 µM | 43.5 µM | Cc1cc(Br)c2nc(-c3nnc(-c4ccc(Cl)cc4)o3)cn2c1
31.5 µM | 33.5 µM | 33.4 µM | Cc1cccn2cc(-c3nnc(-c4ccccc4I)o3)nc12
21.8 µM | 22.8 µM | 23.4 µM | Cc1cccn2cc(-c3nnc(-c4ccccc4)o3)nc12
> 50 µM | > 50 µM | > 50 µM | Brc1ccc(-c2nnc(-c3cn4ccccc4n3)o2)cc1
32.8 µM | 33.7 µM | 32.4 µM | Clc1ccc(-c2nnc(-c3cn4ccccc4n3)o2)cc1
